What was measured:
MGC-803 = test: Cytotoxicity against human MGC803 cells after 48 hrs by MTT assay; assay type: functional, cell-based; settings: MGC-803, 48 h
Procedure, shortened: (§1)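 Cells grown overnight in DMEM + 10% FBS at 37 °C under 5% CO2, then given a range of compound concentrations for 48 h. MTT added for about 4 h, medium replaced by DMSO, absorbance read at 570/630 nm. IC50 reported as mean ± SD of five independent experiments.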

[1] = Inhibition of TNFalpha-induced NF-kB (unknown origin) activation expressed in human NCI-H460 cells after 7 hrs by luciferase reporter gene assay; assay type: cell-based; settings: NCI-H460, 7 h
Procedure, shortened: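 NCI-H460 cells transiently co-transfected with pNF-κB-Luc reporter and pSV-β-galactosidase internal control by lipofectamine. Medium changed after 6 h, then 6 h further culture. TNF-α (15 ng ml–1) plus compound given together for 7 h. Luciferase ratio to TNF-α-only cells, corrected for non-TNF background and viability. IC50 from sigmoidal variable-slope fit.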

[2] = Resistant factor, ratio of IC50 for human NCI-H460/DOX cells to IC50 for human NCI-H460 cells; assay type: functional
L02 = test: Cytotoxicity against human HL7702 cells after 48 hrs by MTT assay; assay type: cell-based; settings: L02, 48 h; procedure, shortened: as §1
[3] = Resistant factor, ratio of IC50 for human HepG2/DOX cells to IC50 for human HepG2 cells; assay type: functional
[4] = Cytotoxicity against human SPCA2 cells after 48 hrs by MTT assay; assay type: functional, cell-based; settings: SPCA2, 48 h; procedure, shortened: as §1
NCI-H460 [5] = test: Cytotoxicity against human NCI-H460 cells after 48 hrs by MTT assay; assay type: functional, cell-based; settings: NCI-H460, 48 h; procedure, shortened: as §1
[6] = Cytotoxicity against human HepG2/DOX cells after 48 hrs by MTT assay; assay type: functional, cell-based; procedure, shortened: as §1
NCI-H460 [7] = test: Cytotoxicity against human NCI-H460 cells harboring pNF-kB-Luc assessed as reduction in cell viability after 7 hrs by MTT assay relative to control; design: concentration or dose not given beside the values; settings: nci-h460, 7 h
A549 = test: Cytotoxicity against human A549 cells after 48 hrs by MTT assay; assay type: functional, cell-based; settings: A549, 48 h; procedure, shortened: as §1
T-24 = test: Cytotoxicity against human T24 cells after 48 hrs by MTT assay; assay type: functional, cell-based; settings: T-24, 48 h; procedure, shortened: as §1
HepG2 = test: Cytotoxicity against human HepG2 cells after 48 hrs by MTT assay; assay type: functional, cell-based; settings: HepG2, 48 h; procedure, shortened: as §1
[8] = Cytotoxicity against human NCI-H460/DOX cells after 48 hrs by MTT assay; assay type: functional, cell-based; settings: NCI-H460, 48 h; procedure, shortened: as §1

| SMILES | IC50 [1] [µM] | IC50 (MGC-803) [µM] | Ratio IC50 [2] | IC50 (L02) [µM] | Ratio IC50 [3] | IC50 [4] [µM] | IC50 (NCI-H460 [5]) [µM] | IC50 [6] [µM] | Activity (NCI-H460 [7]) [%] | IC50 (A549) [µM] | IC50 (T-24) [µM] | IC50 (HepG2) [µM] | IC50 [8] [µM] |
| --- | --- | --- | --- | --- | --- | --- | --- | --- | --- | --- | --- | --- | --- |
| COc1ccc(NC(=O)[C@]23CC[C@@H](C)[C@H](C)[C@H]2C2=CC[C@@H]4[C@@]5(C)CC[C@H](OC(C)=O)C(C)(C)[C@@H]5CC[C@@]4(C)[C@]2(C)CC3)cc1 | 3.64 | 25.2 | 2.12 | > 50 | 1.92 | 13.7 | 10.6 | 47.1 | < 5 | 31.1 | 23.8 | 24.5 | 22.6 |
| COc1cc(NC(=O)[C@]23CC[C@@H](C)[C@H](C)[C@H]2C2=CC[C@@H]4[C@@]5(C)CCC(=O)C(C)(C)[C@@H]5CC[C@@]4(C)[C@]2(C)CC3)cc(OC)c1OC | > 20 | 40.1 |  | > 50 |  | 29.9 | 34.3 |  | < 5 | 41.2 | 39.8 |  |  |
| CC(=O)O[C@H]1CC[C@]2(C)[C@H]3CC=C4[C@@H]5[C@@H](C)[C@H](C)CC[C@]5(C(=O)Nc5cccc(C)c5)CC[C@@]4(C)[C@]3(C)CC[C@H]2C1(C)C |  | > 50 |  | > 50 |  | > 50 | > 50 |  |  | > 50 | > 50 |  |  |
| COc1cccc(NC(=O)COC(=O)[C@]23CC[C@@H](C)[C@H](C)[C@H]2C2=CC[C@@H]4[C@@]5(C)CCC(=O)C(C)(C)[C@@H]5CC[C@@]4(C)[C@]2(C)CC3)c1 |  | > 50 |  | > 50 |  | > 50 | > 50 |  |  | > 50 | > 50 |  |  |
| C[C@H]1[C@H](C)CC[C@]2(C(=O)OCC(=O)Nc3ccccc3)CC[C@]3(C)C(=CC[C@@H]4[C@@]5(C)CCC(=O)C(C)(C)[C@@H]5CC[C@]43C)[C@H]12 | 10.3 | 16.1 | 1.94 | > 50 |  | 16.3 | 13.8 | > 50 | < 5 | 14.1 | 16 | 24.2 | 26.6 |
| COc1cc(NC(=O)[C@]23CC[C@@H](C)[C@H](C)[C@H]2C2=CC[C@@H]4[C@@]5(C)CC[C@H](OC(C)=O)C(C)(C)[C@@H]5CC[C@@]4(C)[C@]2(C)CC3)cc(OC)c1OC | 14.8 | 37.2 |  | > 50 |  | 28.7 | 21.1 |  | < 5 | 36.5 | 30.5 |  |  |
| COc1cc(NC(=O)COC(=O)[C@]23CC[C@@H](C)[C@H](C)[C@H]2C2=CC[C@@H]4[C@@]5(C)CCC(=O)C(C)(C)[C@@H]5CC[C@@]4(C)[C@]2(C)CC3)cc(OC)c1OC | > 20 | 38.7 |  | > 50 |  | 27.9 | 39.6 |  | < 5 | 35.8 | 37.8 |  |  |

Continued, in another order:

| IC50 [1] [µM] | SMILES | IC50 (MGC-803) [µM] | Ratio IC50 [2] | IC50 (L02) [µM] | Ratio IC50 [3] | IC50 [4] [µM] | IC50 (NCI-H460 [5]) [µM] | IC50 [6] [µM] | Activity (NCI-H460 [7]) [%] | IC50 (A549) [µM] | IC50 (T-24) [µM] | IC50 (HepG2) [µM] | IC50 [8] [µM] |
| --- | --- | --- | --- | --- | --- | --- | --- | --- | --- | --- | --- | --- | --- |
| > 20 | COc1ccc(NC(=O)COC(=O)[C@]23CC[C@@H](C)[C@H](C)[C@H]2C2=CC[C@@H]4[C@@]5(C)CCC(=O)C(C)(C)[C@@H]5CC[C@@]4(C)[C@]2(C)CC3)cc1OC | 38.2 |  | > 50 |  | 18.9 | 22.8 |  | < 5 | 35.2 | 27.7 |  |  |
| 10.1 | COc1ccc(NC(=O)[C@]23CC[C@@H](C)[C@H](C)[C@H]2C2=CC[C@@H]4[C@@]5(C)CC[C@H](OC(C)=O)C(C)(C)[C@@H]5CC[C@@]4(C)[C@]2(C)CC3)cc1OC | 27.8 |  | > 50 |  | 12.9 | 11.9 |  | < 5 | 22.9 | 24.7 |  |  |
| > 20 | COc1ccc(NC(=O)[C@]23CC[C@@H](C)[C@H](C)[C@H]2C2=CC[C@@H]4[C@@]5(C)CCC(=O)C(C)(C)[C@@H]5CC[C@@]4(C)[C@]2(C)CC3)cc1 | 29.7 |  | > 50 |  | 21.1 | 28.1 |  | < 5 | 39.9 | 32.5 |  |  |
| 16 | COc1ccc(NC(=O)COC(=O)[C@]23CC[C@@H](C)[C@H](C)[C@H]2C2=CC[C@@H]4[C@@]5(C)CCC(=O)C(C)(C)[C@@H]5CC[C@@]4(C)[C@]2(C)CC3)cc1 | 27.9 |  | > 50 |  | 19.4 | 17.6 |  | < 5 | 24.6 | 26.2 |  |  |

Source: ChEMBL document CHEMBL4261518, “Side chain-functionalized aniline-derived ursolic acid derivatives as multidrug resistance reversers that block the nuclear factor-kappa B (NF-κB) pathway and cell proliferation” (Medchemcomm, 2017)
